In the library only some 3.1% were active in any assay of this set; here they are far more common.
Apaf-1 inh: inhibitors of human Apaf-1 apoptosome, primary screen, biochemical, DEVD-Rh110 fluorescence, uHTS; Apoptotic protease-activating factor 1 (Homo sapiens), O14727; reconstituted apoptosome caspase-3 activity; inhibition, % at 20 µM; 330,000 compounds, 0.71% hits; active = inhibition of at least 40% at 20 µM;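 also: plate controls were DMSO wells for no effect and DEVD-CHO caspase inhibitor wells for full effect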
Target sequence (O14727 whole entry, looked up): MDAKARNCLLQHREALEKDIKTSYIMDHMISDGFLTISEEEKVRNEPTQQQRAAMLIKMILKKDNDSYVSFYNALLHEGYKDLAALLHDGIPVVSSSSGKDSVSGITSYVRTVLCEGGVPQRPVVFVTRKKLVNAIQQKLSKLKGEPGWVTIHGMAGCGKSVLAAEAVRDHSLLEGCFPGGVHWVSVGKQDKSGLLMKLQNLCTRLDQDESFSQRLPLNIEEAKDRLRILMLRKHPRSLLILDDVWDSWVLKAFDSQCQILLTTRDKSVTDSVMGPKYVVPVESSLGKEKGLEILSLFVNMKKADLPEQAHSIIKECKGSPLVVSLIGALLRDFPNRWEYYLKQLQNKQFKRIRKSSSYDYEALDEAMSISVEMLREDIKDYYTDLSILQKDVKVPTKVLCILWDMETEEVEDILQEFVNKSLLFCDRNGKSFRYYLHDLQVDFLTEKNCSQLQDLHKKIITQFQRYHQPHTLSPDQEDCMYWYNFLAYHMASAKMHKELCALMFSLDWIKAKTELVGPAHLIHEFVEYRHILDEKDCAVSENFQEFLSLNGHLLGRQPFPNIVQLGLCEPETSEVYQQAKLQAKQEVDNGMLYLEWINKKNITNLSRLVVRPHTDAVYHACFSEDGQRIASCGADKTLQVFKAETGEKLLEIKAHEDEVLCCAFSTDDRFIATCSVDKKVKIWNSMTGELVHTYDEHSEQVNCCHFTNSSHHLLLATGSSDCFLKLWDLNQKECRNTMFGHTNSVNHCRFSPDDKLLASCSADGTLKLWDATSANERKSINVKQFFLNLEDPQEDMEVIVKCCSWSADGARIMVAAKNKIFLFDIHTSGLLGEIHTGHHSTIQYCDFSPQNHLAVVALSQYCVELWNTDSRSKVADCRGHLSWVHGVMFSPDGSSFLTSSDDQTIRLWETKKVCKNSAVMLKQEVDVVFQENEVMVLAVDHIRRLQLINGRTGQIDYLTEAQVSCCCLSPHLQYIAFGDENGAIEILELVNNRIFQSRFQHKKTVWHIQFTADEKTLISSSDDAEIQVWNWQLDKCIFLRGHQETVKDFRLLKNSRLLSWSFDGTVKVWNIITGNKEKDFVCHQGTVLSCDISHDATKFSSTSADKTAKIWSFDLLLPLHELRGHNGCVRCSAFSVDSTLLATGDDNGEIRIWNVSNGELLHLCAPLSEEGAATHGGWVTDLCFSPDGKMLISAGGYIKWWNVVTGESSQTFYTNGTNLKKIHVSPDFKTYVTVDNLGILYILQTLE
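Material: reconstituted apoptosome with Apaf-1, cytochrome c, caspase-9, procaspase-3, dATP. Technique: Rh110 fluorescence intensity. Buffer or medium: pH 7.5 Hepes buffer with CHAPS, BSA, DTT. Times: 30 min plus 50 min, RT.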
pPAFAH inh: pPAFAH enzyme inhibitors, primary screen, biochemical, fluorescence polarization, human; AID 463082, 2010; inhibition, % at 3.39 µM; 330,000 compounds, 1.5% hits; Platelet-activating factor acetylhydrolase (Homo sapiens), Q13093; recombinant pPAFAH, FP-rhodamine probe fluorescence polarization;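 active = inhibition above the mean inhibition across the screen plus 3 SD, cut at about 25% in these data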;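 also: inhibitors block binding of the rhodamine activity-based probe so polarization drops; 0% = enzyme with DMSO and 100% = wells lacking pPAFAH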
PAFAH2 FP inh: PAFAH2 enzyme inhibitors, primary screen, biochemical, fluorescence polarization, human; Platelet-activating factor acetylhydrolase 2, cytoplasmic (Homo sapiens), Q99487; recombinant PAFAH2, FP-rhodamine activity probe; inhibition, % at 3.39 µM; 340,000 compounds, 0.99% hits;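 active = inhibition above the mean over all tested compounds plus 3 SD, cut at about 30% in these data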;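 also: inhibitors block probe labeling of enzyme so polarization drops; 0% = enzyme with DMSO and 100% = wells lacking PAFAH2 protein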
PAFAH1B3 inh: PAFAH1B3 enzyme inhibitors, primary screen, biochemical, fluorescence polarization, human; inhibition, % at 3.39 µM; Platelet-activating factor acetylhydrolase IB subunit alpha1 (Homo sapiens), Q15102; 340,000 compounds, 0.28% hits; recombinant PAFAH1B3, FP-rhodamine probe;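 active = inhibition above the screen-wide average of all tested compounds plus 3 SD, cut at about 25% in these data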;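 also: 0% = enzyme with DMSO only and 100% = wells lacking PAFAH1B3 protein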
PAFAH1B2 FP inh: PAFAH1B2 enzyme inhibitors, primary screen, biochemical, fluorescence polarization, human; Platelet-activating factor acetylhydrolase IB subunit alpha2 (Homo sapiens), P68402; recombinant PAFAH1B2, FP-rhodamine activity probe; inhibition, % at 3.39 µM; 340,000 compounds, 1.2% hits; AID 492953, 2010;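 active = inhibition above the mean of all tested compounds plus 3 SD, cut at about 24% in these data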;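 also: 0% = enzyme with DMSO and 100% = wells lacking PAFAH1B2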
* = called active by the depositor; x = no result shown.

SMILES	Apaf-1 inh	pPAFAH inh	PAFAH2 FP inh	PAFAH1B3 inh	PAFAH1B2 FP inh
O=C(COC(=O)CC1CC2CCC1C2)NCc1ccc(Cl)cc1 (configuration not stated)	24	19	25	6	22
COc1ccc(S(=O)(=O)N(C)C[C@H]2Oc3ccc(NS(=O)(=O)c4ccc(F)cc4)cc3C(=O)N([C@H](C)CO)C[C@@H]2C)cc1	13	14	-1	4	25*
CS(=O)(=O)Oc1ccc(/C=C2\C(=N)N3N=C(CC(=O)N4CCOCC4)SC3=NC2=O)cc1Cl	2	0	11	4	8
Cc1nnc(NC(=O)CSc2ccc3nnc(-c4cccnc4)n3n2)s1	14	4	x	x	x
COc1ccc(NC(=O)C2CCCN2C(=O)NC2CCCCC2)c(OC)c1 (configuration not stated)	-1	1	4	7	2
CC1CCC2(CC1)NC(=O)N(CC(=O)Nc1ccc3[nH]c(=O)[nH]c3c1)C2=O (configuration not stated)	-2	2	8	3	1
CN(CCc1ccccc1)C(=O)c1cccc(NC(=O)Cc2cccc(NC(=O)C3CCCN(C(=O)c4ccccc4)C3)c2)c1 (configuration not stated)	x	x	-3	-1	7
CCOc1ccc(-n2cc(-c3ccccc3)c3c(N4CCOCC4)ncnc32)cc1	34	13	6	6	3
CCOC(=O)N1CCN(S(=O)(=O)c2ccc(C(=O)NNc3nc4cc(C)cc(C)c4s3)cc2)CC1	12	28*	14	16	2
COc1ccc(S(=O)(=O)Nc2ccccc2OC)cc1N=Nc1c(O)[nH]c(=S)[nH]c1=O	-2	26*	15	6	7
Cc1ccc(NC(=O)CSc2nnnn2C2CCCC2)cc1S(=O)(=O)N1CCOCC1	-4	2	-7	9	3
N#Cc1cccc(S(=O)(=O)NNC(=O)C23CC4CC(CC(C4)C2)C3)c1	-6	5	3	9	26*
CCCC(=O)Nn1cnc2c(c1=O)C1(CCCC1)Cc1ccccc1-2	5	10	2	11	9
O=C(Nc1ccc(N2CCOCC2)cc1)C1(c2ccc(Cl)cc2)CCC1	-10	8	-2	-4	80*
CCN1CCc2c(C#N)c(N3CCCCC3)nc(NCc3ccccc3)c2C1	39	10	5	5	2
CCOc1ccc(NC(=O)CN(C)C(=O)CCNC(=O)c2ccco2)cc1OCC	-5	1	6	8	-3
N#C/C(=N\Nc1ccc(S(=O)(=O)N2CCc3ccccc32)cc1)C(N)=S	5	24	24	14	26*
Cc1ccc(S(=O)(=O)NNC(=O)C(=O)NNS(=O)(=O)c2ccc(C)cc2)cc1	-2	1	2	-4	28*
Cc1nnc(SCC(=O)Nc2cc(C(N)=O)cc(C(N)=O)c2)n1-c1ccccc1	6	3	2	-2	28*
CC(C)(C)OC(=O)NCCCCCNC(=O)c1[nH]cnc1C(=O)Nc1ccon1	-6	-1	-2	15	8
CC(C)(C)C(=O)NC(=S)Nc1cc(C(F)(F)F)ccc1N1CCOCC1	12	33*	4	13	7
C#CCOCCOCCOCCNc1nc(N2CCN(C(=O)CCCCCCCCCCNC(=O)[C@H](CCCCN)n3cc(CCCC(=O)O)nn3)CC2)nc(N2CCN(C(=O)CCCCCCCCCCNC(=O)[C@@H]([C@H](C)O)n3cc(C)nn3)CC2)n1	29	9	-4	-1	-1
CC1CCN(S(=O)(=O)c2ccc3c(c2)CCN3C(=O)CCC(=O)O)CC1	-1	2	1	11	26*
O=C(Cc1ccccc1)Nc1ccc(N2CCCC2)cc1	31	33*	5	2	-4
Cc1cc[n+](-c2[nH]c(=O)sc2/C=N/N=C(\[O-])CCn2c3ccccc3c3ccccc32)cc1	-3	32*	x	x	x
SMILES	Apaf-1 inh	pPAFAH inh	PAFAH2 FP inh	PAFAH1B3 inh	PAFAH1B2 FP inh
CC(C)c1ccc(C(=O)COC(=O)C(O)c2ccccc2)cc1 (configuration not stated)	5	29*	9	7	13
C[C@H](CO)N1C[C@H](C)[C@@H](CN(C)C(=O)Nc2ccccc2)Oc2c(NC(=O)Nc3ccc(C(F)(F)F)cc3)cccc2C1=O	23	-3	-14	6	36*
O=C(CSc1ccc(Cl)cc1)OCc1nnc(-c2ccccc2)o1	10	26*	11	9	96*
COc1ccccc1NC(=O)C(C)Sc1nc(-c2ccccc2)cn1N (configuration not stated)	-13	3	-4	0	2
c1coc(C2Nc3cccc4cccc(c34)N2)c1	31	26*	x	x	x
COC(=O)c1cc(NC(=O)COC(=O)CN2C(=O)C3CC=CCC3C2=O)cc(C(=O)OC)c1 (configuration not stated)	9	x	-1	5	2
C[C@H](CO)N1C[C@H](C)[C@H](CN(C)CC2CCCCC2)Oc2ccc(NS(=O)(=O)c3ccc(F)cc3)cc2CC1=O	1	30*	5	11	4
N#Cc1ccsc1NC(=O)CSc1nnnn1-c1ccc(O)cc1	-19	26*	1	3	1
CCOC(=O)N1CCN(C(=O)c2cccc(S(=O)(=O)Nc3ccc(Br)cc3)c2)CC1	8	32*	1	1	-2
COc1cccc(C2CC(=O)Nc3cc4c(cc32)CCC4)c1 (configuration not stated)	4	32*	-1	4	0
Cc1ccc(/C=C2\S/C(=N/S(=O)(=O)c3cccs3)NC2=O)cc1	-3	-8	-2	3	5
CCOC(=O)c1[nH]c2ccc(Br)cc2c1NC(=O)CCN1CCCC(C)C1 (configuration not stated)	97*	2	x	x	x
C/C(N)=C(/C#N)C(=O)CSc1nc(-c2ccccc2)c(-c2ccccc2)o1	20	12	-6	-4	0
O=C(Nc1cc(S(=O)(=O)N2CCCCC2)ccc1Cl)c1ccccc1NS(=O)(=O)c1ccc(F)cc1	x	22	2	18	30*
COc1cc(C(=O)OCC(=O)Nc2ccc(F)cc2F)cc(OC)c1OC	3	-3	4	2	1
Fc1ccc(-n2nnc(-c3ncc[nH]3)n2)cc1	2	5	x	x	x
Cc1nnc(SCc2c(Cl)cccc2Cl)n(N)c1=O	1	1	7	10	1
Nc1nnc(CC(=O)N/N=C/c2cccc(OCCOc3ccccc3)c2)s1	15	-8	18	2	1
Cc1nc2c(C(=O)NCc3ccccc3)c[nH]n2c(=O)c1Cl	4	13	8	-3	9
O=C(COC(=O)c1ccc(Cl)nc1)NCc1ccc(F)cc1	-7	9	11	1	-3
CCCCc1ccc(S(=O)(=O)NCCCN2CCCC2=O)cc1	-7	28*	4	4	8
COc1ccc(C(=O)NC(=S)NCc2ccccc2)cc1OC	15	30*	-2	9	4
COc1ccc(NC(=O)CSCC(=O)NC2(C)CCS(=O)(=O)C2)cc1 (configuration not stated)	4	-1	3	2	3
O=C(Nc1ccc2ncccc2c1)c1cccc(Br)c1	15	-2	-3	4	3
COc1ccc(Nc2nc(N3CCOCC3)nc(N3CCOCC3)n2)cc1Cl	-1	7	5	10	2
